ChEMBL document CHEMBL3232862, “Optimization of chemical functionalities of indole-2-carboxamides to improve allosteric parameters for the cannabinoid receptor 1 (CB1)” (J Med Chem, 2014)
Activity calls are given as the source filed them. No cut-off for these calls is given here.

Legend:
[1] = target: Cannabinoid receptor 1 (Homo sapiens) (UniProt P21554); test: Displacement of [3H]CP55940 from cannabinoid CB1 receptor (unknown origin) expressed in HEK293 cells after 60 mins by liquid scintillation counting; format: cell-based
How it was run: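 Membranes from HEK293 cells transiently transfected with CB1 (calcium phosphate), harvested 24 h post-transfection. […] At least nine test concentrations, 100 pM–100 μM. Nonspecific binding defined with 1 μM unlabeled CP55,940. Bound ligand kept below 10%. Filtration on GF/C. Duplicates, ≥3 independent experiments. KB and α obtained by nonlinear regression using the allosteric ternary complex model.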

[2] = target: Cannabinoid receptor 1 (Homo sapiens) (UniProt P21554); test: Positive allosteric modulation of cannabinoid CB1 receptor (unknown origin) expressed in HEK293 cells assessed as effect on ERK1/2 phosphorylation at 5 uM by Western blot analysis in absence of siRNA targeting beta-arrestin 1; format: cell-based
How it was run: (§1)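 HEK293 cells were lipofectamine-transfected with CB1, with or without β-arrestin 1 siRNA (2.6 μg) or a nonsilencing control. After 24 h they were serum-starved for 18 h, with optional PTX at 5 ng/mL for 16 h at 37 °C. Cells were exposed 5 min to modulator (0–10 μM) plus 0.2 μM CP55,940 and lysed. 12 μg protein was run on 10% SDS-PAGE and immunoblotted for phospho-p44/42 and total p44/42.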

[3] = target: Cannabinoid receptor 1 (Homo sapiens) (UniProt P21554); test: Positive allosteric modulation of cannabinoid CB1 receptor (unknown origin) expressed in HEK293 cells assessed as induction of ERK1/2 phosphorylation by Western blot analysis in presence of siRNA targeting beta-arrestin 1; format: cell-based; how it was run: as §1
[4] = target: Cannabinoid receptor 1 (Homo sapiens) (UniProt P21554); test: Allosteric modulation of cannabinoid CB1 receptor (unknown origin) expressed in HEK293 cells assessed as inhibition of CP55940-induced [35S]GTPgammaS binding after 60 mins by liquid scintillation counting; format: functional, cell-based
How it was run: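 Membranes from HEK293 cells transiently expressing CB1 (calcium phosphate transfection, harvested 24 h) were used at 7.5 μg per assay. They were incubated 60 min at 30 °C in Tris pH 7.4, MgCl2, EGTA and NaCl with 0.1 nM [35S]GTPγS, 10 μM GDP, 0.1% BSA and CP55,940 (100 pM–100 μM), with or without modulator. Nonspecific binding was taken with 10 μM GTPγS. Read-out was filtration and scintillation counting, duplicates, ≥3 experiments.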

[5] = target: Cannabinoid receptor 1 (Homo sapiens) (UniProt P21554); test: Positive allosteric modulation of cannabinoid CB1 receptor (unknown origin) expressed in HEK293 cells assessed as induction of ERK1/2 phosphorylation by Western blot analysis in absence of siRNA targeting beta-arrestin 1; format: cell-based; how it was run: as §1
[6] = target: Cannabinoid receptor 1 (Homo sapiens) (UniProt P21554); test: Positive allosteric modulation of cannabinoid CB1 receptor (unknown origin) expressed in HEK293 cells assessed as induction of ERK1/2 phosphorylation at 0.05 to 10 uM in presence of CP55940 for 5 mins and pre-treated with PTX for 16 hrs by Western blot analysis; format: cell-based; how it was run: as §1

Cannabinoid receptor 1 (Homo sapiens), sequence (P21554 whole entry): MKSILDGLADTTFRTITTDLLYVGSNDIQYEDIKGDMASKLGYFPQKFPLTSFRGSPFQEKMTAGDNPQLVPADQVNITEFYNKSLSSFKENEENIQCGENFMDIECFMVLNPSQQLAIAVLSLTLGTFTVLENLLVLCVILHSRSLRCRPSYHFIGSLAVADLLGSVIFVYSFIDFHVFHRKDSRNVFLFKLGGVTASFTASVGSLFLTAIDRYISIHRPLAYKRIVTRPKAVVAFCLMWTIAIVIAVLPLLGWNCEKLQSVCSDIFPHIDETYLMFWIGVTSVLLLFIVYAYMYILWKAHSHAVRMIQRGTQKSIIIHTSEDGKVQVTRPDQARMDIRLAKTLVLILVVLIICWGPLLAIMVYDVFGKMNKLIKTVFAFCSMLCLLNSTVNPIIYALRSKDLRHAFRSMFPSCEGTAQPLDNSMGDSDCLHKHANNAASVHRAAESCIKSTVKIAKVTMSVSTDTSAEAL

SMILES | Kb [1] | Activity [2] | inhibition [3] | inhibition [4] | inhibition [5] | Activity [6]
CCc1c(C(=O)NCCc2ccc(N(C)C)cc2)[nH]c2cc(F)ccc12 | 1580 nM | – | – | – | – | –
CCCc1c(C(=O)NCCc2ccc(N(C)C)cc2)[nH]c2ccc(Cl)cc12 | 259 nM | Active | inactive | Dose-dependent effect | Dose-dependent effect | –
CCCCc1c(C(=O)NCCc2ccc(N(C)C)cc2)[nH]c2ccc(Cl)cc12 | 209 nM | – | – | – | – | –
CCCCCCc1c(C(=O)NCCc2ccc(N(C)C)cc2)[nH]c2ccc(Cl)cc12 | 89.1 nM | Active | inactive | Dose-dependent effect | Dose-dependent effect | Active
CCc1c(C(=O)NCCc2ccc(N(C)C)cc2)[nH]c2cc(Cl)ccc12 | 3670 nM | – | – | – | – | –
CCCc1c(C(=O)NCCc2ccc(N3CCCCC3)cc2)[nH]c2ccc(Cl)cc12 | 1750 nM | – | – | – | – | –
